Screens: PubChem BioAssay, The Scripps Research Institute Molecular Screening Center
M4 PAM: potentiates acetylcholine response at human M4 receptor | activation, % at 3 µM | hit rate 0.4% among 360,000 | CHO-K1 hM4/Gqi5, Fluo-8 calcium fluorescence, ACh EC20; 0% = ACh EC20, 100% = maximal ACh | P08173;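 active = activation above its plate's cutoff, the mean activation of sample wells plus 3 SD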
CHRM4 antagonist: antagonists of human muscarinic M4 receptor (CHRM4); P08173; inhibition, % at 3 µM; CHO-hM4 cells, ACh EC80, Fluo-8 calcium fluorescence; hit rate 0.73% among 360,000;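 active = inhibition above its plate's cutoff, the mean inhibition of sample wells plus 3 SD, cut at about 27% in these data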;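 also: 0% = acetylcholine EC80 with DMSO and 100% = DMSO without agonist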
M4 ag: agonists of human muscarinic M4 receptor (CHRM4). P08173. CHO-K1 hM4/Gqi5, Fluo-8 calcium fluorescence; vehicle 0%, full acetylcholine response 100%. activation, % at 3 µM. hit rate 0.14% among 360,000. AID 624127;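 active = activation above the run mean over all test wells plus 3 SD, cut at about 32% in these data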;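 also: peak over basal fluorescence ratio per well then scaled between controls; 0% = DMSO wells and 100% = acetylcholine at EC100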
CHRM5 PAM: positive allosteric modulators of human muscarinic M5 receptor; P08912; CHO-K1 hM5, Fluo-8 calcium, ACh EC20 PAM; 0% = ACh EC20, 100% = ACh EC100; activation, % at 3 µM; hit rate 0.3% among 360,000;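 active = activation above the run cutoff, the mean activation of all test compounds plus 3 SD, cut at about 18% in these data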
Target sequence (P08912 whole entry, looked up): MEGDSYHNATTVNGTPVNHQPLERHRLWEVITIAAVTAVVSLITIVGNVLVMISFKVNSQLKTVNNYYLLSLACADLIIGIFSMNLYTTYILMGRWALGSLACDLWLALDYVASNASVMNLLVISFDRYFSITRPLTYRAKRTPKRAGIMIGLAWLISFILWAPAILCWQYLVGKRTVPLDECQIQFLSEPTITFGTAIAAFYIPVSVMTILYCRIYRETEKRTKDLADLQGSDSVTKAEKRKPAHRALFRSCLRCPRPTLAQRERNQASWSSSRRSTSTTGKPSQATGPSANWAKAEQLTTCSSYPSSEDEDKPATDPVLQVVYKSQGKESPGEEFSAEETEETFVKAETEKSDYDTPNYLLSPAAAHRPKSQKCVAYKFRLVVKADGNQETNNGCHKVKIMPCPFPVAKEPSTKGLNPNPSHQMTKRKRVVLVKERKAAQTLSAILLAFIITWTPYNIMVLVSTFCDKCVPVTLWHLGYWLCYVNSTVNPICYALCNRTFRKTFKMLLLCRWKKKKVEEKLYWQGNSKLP
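System – CHO-K1 hM5 cells · Compound – 3 µM, single dose · Incubation – compound preincubation 140 s before EC20 acetylcholine addition · Technique – Fluo-8 calcium fluorescence · Measure – Max/basal fluorescence ratio as % of EC20–EC100 ACh window · Benchmarks – low control EC20 acetylcholine (0%), high control EC100 acetylcholine (100%) · Replication – singlicate, one well per test compound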
M5 ag: CHRM5 agonism in calcium assay; P08912; CHO-K1 hM5 cells, Fluo-8 calcium fluorescence; 0% DMSO wells, 100% maximal acetylcholine response; activation, % at 3 µM; hit rate 0.19% among 360,000; AID 624037;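 active = activation above the run's mean over test compounds plus 3 SD, cut at about 23% in these data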;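 also: signal is peak over basal fluorescence ratio across the kinetic read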
M5 antag: blocks acetylcholine activation of human M5 receptor; P08912; CHO-hM5 cells, Fluo-8 calcium fluorescence, ACh EC80; inhibition, % at 3 µM; hit rate 0.59% among 360,000; AID 624040;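 active = inhibition above a per-plate cutoff, the mean of that plate's test compounds plus 3 SD, cut at about 27% in these data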;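 also: 0% = acetylcholine EC80 with DMSO and 100% = DMSO without agonist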
Starred values were filed as active, the others as inactive; ! = not active in a repeat. Shown are actives, neighbours in structure and some others; about 1.8% of the full set was active somewhere.

For COC(=O)c1ccc(NC(=O)Nc2ccc([N+](=O)[O-])cc2)cc1 the results were M4 PAM -9, CHRM4 antagonist 14, M4 ag 18, CHRM5 PAM -23, M5 ag 4 and M5 antag 35*.
Screening O=C(COc1ccc(Cl)cc1Cl)Nc1c(-c2cccs2)nc2ccccn12 returned M4 PAM -5, CHRM4 antagonist 3, M4 ag 6, CHRM5 PAM -9, M5 ag -2 and M5 antag 18.
Screening COC(=O)C1=NN(c2ccccc2)C2(S1)SC(C(C)=O)=C(C)N2c1ccccc1 (stereo not drawn) returned M4 PAM 14, CHRM4 antagonist -2, M4 ag -1, CHRM5 PAM 13, M5 ag -9 and M5 antag -2.
Screening Cc1sc2nc(CN3CCCC3)nc(N3CCC(C(N)=O)CC3)c2c1C returned M4 PAM 31*, CHRM4 antagonist 22, M4 ag 4, CHRM5 PAM 7, M5 ag -6 and M5 antag 8.
For O=C(CSc1nnc(Cc2ccccc2)o1)c1cc(F)ccc1F the results were M4 PAM 6, CHRM4 antagonist -6, M4 ag 0, CHRM5 PAM 21*, M5 ag -1 and M5 antag 3.
Cc1ccccc1OCCC(=O)OCC(=O)c1c(N)n(CC(C)C)c(=O)n(C)c1=O was read as M4 PAM -15, CHRM4 antagonist 17, M4 ag 23, CHRM5 PAM -14, M5 ag 5 and M5 antag 34*.
COc1ccc(NS(=O)(=O)c2ccc(C(=O)N(C)Cc3cccs3)cc2)cc1 was read as M4 PAM 1, CHRM4 antagonist -2, M4 ag 17, CHRM5 PAM -17, M5 ag 26* and M5 antag 8.
`COc1ccc(NC(=S)NCc2cccnc2)cc1OC` gave M4 PAM 23*, CHRM4 antagonist -11, M4 ag 4, CHRM5 PAM 20*, M5 ag -1 and M5 antag -11.
Screening COc1ccccc1N1CCN(C(=O)CCNS(=O)(=O)c2cc(Br)cnc2N)CC1 returned M4 PAM -5, CHRM4 antagonist -16, M4 ag 16, CHRM5 PAM 7, M5 ag -8 and M5 antag 17.
For O=C(COC(=O)c1cccs1)NCC1CCCO1 (stereo not drawn) the results were M4 PAM -2, CHRM4 antagonist 9, M4 ag 0, CHRM5 PAM 2, M5 ag 0 and M5 antag 0.
COC(C)(C)[C@@H](O)COc1c2ccoc2cc2oc(=O)ccc12 was read as M4 PAM 3, CHRM4 antagonist -5, M4 ag 2, CHRM5 PAM 0, M5 ag 7 and M5 antag 4.
`CC(OC(=O)CCCN=C1NS(=O)(=O)c2ccccc21)C(=O)c1ccccc1` (stereo not drawn) gave M4 PAM 3, CHRM4 antagonist -11, M4 ag 18, CHRM5 PAM -1, M5 ag 26* and M5 antag 2.
For CN1CCN(CCCN2c3ccccc3Sc3ccc(C(F)(F)F)cc32)CC1 the results were M4 PAM -6, CHRM4 antagonist 85*!, M4 ag 5, CHRM5 PAM -24, M5 ag -11 and M5 antag 8.
c1ccc(CNc2c(-c3cccc(SC4CCCCC4)c3)nc3ccccn23)cc1 was read as M4 PAM -12, CHRM4 antagonist 49*!, M4 ag 13, CHRM5 PAM -34, M5 ag -4 and M5 antag 22.
Screening Cc1cc(N2Cc3ccccc3C2)ccc1C=O returned M4 PAM -7, CHRM4 antagonist -6, M4 ag 2, CHRM5 PAM -5, M5 ag 15 and M5 antag 38*.
O=C1c2cccc3c(N4CCCCC4)ccc(c23)C(=O)N1c1ccccc1O was read as M4 PAM -17, CHRM4 antagonist 35*, M4 ag 39*, CHRM5 PAM -20, M5 ag 28* and M5 antag 35*.
For CC(=O)Nc1ccc(OCC(O)Cn2c3ccccc3c3ccccc32)cc1 (stereo not drawn) the results were M4 PAM 16, CHRM4 antagonist 0, M4 ag 11, CHRM5 PAM 0, M5 ag 3 and M5 antag -2.
For COc1ccc(C(CNC(=O)c2cccc(NS(=O)(=O)c3ccc(C)c(F)c3)c2)N(C)C)cc1 (stereo not drawn) the results were M4 PAM -9, CHRM4 antagonist -4, M4 ag 3, CHRM5 PAM -7, M5 ag -7 and M5 antag 11.
For O=c1cccc(-c2ccccc2)[nH]1 the results were M4 PAM 4, CHRM4 antagonist -12, M4 ag 1, CHRM5 PAM 30*, M5 ag -3 and M5 antag -12.
Screening COc1ccc(CN2C[C@@H](CO)O[C@@H](n3cnc4c(NC5CC5)ncnc43)C2)cc1 returned M4 PAM 7, CHRM4 antagonist -16, M4 ag 1, CHRM5 PAM 4, M5 ag -1 and M5 antag -3.
For O=C(O)c1ccc(N/N=C/C2=Cc3ccccc3OC2)cc1 the results were M4 PAM -23, CHRM4 antagonist 4, M4 ag 13, CHRM5 PAM -10, M5 ag 11 and M5 antag 7.
`CCN(CC)Cc1c(C)[nH]c2ccc(NC(C)=O)cc2c1=O` gave M4 PAM 4, CHRM4 antagonist -4, M4 ag 1, CHRM5 PAM -2, M5 ag 1 and M5 antag 4.
`COc1ccc(-c2nc3c(Br)c(N)c(Br)cc3o2)cc1` gave M4 PAM 29*, CHRM4 antagonist 27*, M4 ag 1, CHRM5 PAM 10, M5 ag -2 and M5 antag -1.
Screening OC(c1ccc(Cl)c(Cl)c1)c1ncc(-c2ccccc2F)[nH]1 (stereo not drawn) returned M4 PAM 9, CHRM4 antagonist -9, M4 ag 6, CHRM5 PAM 3, M5 ag 2 and M5 antag -7.
Screening COc1ccc(C)cc1NC(=O)CSc1nnc2ccc(-c3ccncc3)nn12 returned M4 PAM -16, CHRM4 antagonist 27*, M4 ag 4, CHRM5 PAM 0, M5 ag -4 and M5 antag 1.
Screening CCN(C1CCS(=O)(=O)C1)S(=O)(=O)c1ccc(OC)c(OC)c1 (stereo not drawn) returned M4 PAM 23*, CHRM4 antagonist -8, M4 ag 1, CHRM5 PAM 0, M5 ag 2 and M5 antag 6.
